The text below walks through data of ChEMBL document CHEMBL4837264, “Rational Design, Optimization, and Biological Evaluation of Novel MEK4 Inhibitors against Pancreatic Adenocarcinoma” (ACS Med Chem Lett, 2021).

The target of series [1] is T1, Dual specificity mitogen-activated protein kinase kinase 7 (Homo sapiens) (UniProt O14733).
T1 sequence (whole entry): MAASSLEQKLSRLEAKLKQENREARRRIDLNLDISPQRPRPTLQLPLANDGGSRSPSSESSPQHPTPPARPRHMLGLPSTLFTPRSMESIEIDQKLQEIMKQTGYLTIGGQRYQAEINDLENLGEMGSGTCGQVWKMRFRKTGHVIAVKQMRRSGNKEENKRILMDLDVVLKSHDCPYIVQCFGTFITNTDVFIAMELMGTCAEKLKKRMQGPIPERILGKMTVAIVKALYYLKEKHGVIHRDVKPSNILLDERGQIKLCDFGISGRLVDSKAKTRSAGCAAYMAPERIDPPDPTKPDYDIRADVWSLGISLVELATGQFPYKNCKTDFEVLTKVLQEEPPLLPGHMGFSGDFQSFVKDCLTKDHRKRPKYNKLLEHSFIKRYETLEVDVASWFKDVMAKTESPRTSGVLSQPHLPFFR
Nature of the series: Inhibition of human wild type full length MEK7 (M1 to R417 residues) expressed in mammalian expression system at 1 uM measured by Kinomescan assay.

For series [2], the target named is Dual specificity mitogen-activated protein kinase kinase 2 (Homo sapiens) (UniProt P36507). Nature of the series: Inhibition of human MEK2 in human HPAF-II cells assessed as decrease of p42/44 MAPK phosphorylation in presence of U0126 at 10 uM measured after 5 hrs by Westren blot assay. The format is cell-based.
Series [3] has the same target. The experiment in a line: Inhibition of human MEK2 in human HEK293T cells assessed as reversal of anisomycin-induced decrease of p42/44 MAPK phosphorylation at 100 uM measured after 5 hrs by Western blot assay. Format: cell-based. The essentials: (§1)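 HEK293T cells pretreated with anisomycin (3 μg/mL) for 45 min, then given inhibitor (100 μM) for 5 h. Phospho- and total p42/44 MAPK and p38 MAPK, plus MEK7, detected by Western blot with HSP90 as loading control. Blots representative of at least three biological replicates.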

The subject of series [4] is MIA PaCa-2. The experiment in a line: Antiproliferative activity against human MIA PaCa-2 cells assessed as inhibition of cell proliferation measured after 72 hrs. The format is functional, cell-based. The method, boiled down:
(§2)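 Cells (~30,000; HEK293T, or pancreatic CD18 and MiaPaCa2) exposed to DMSO or a range of inhibitor doses for 72 h, then trypsinized and counted. Counts normalized to the DMSO control. Mean ± SD; three biological replicates; one-way ANOVA.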

Series [5] has as its target T2, Dual specificity mitogen-activated protein kinase kinase 3 (Homo sapiens) (UniProt P46734).
T2 sequence (whole entry): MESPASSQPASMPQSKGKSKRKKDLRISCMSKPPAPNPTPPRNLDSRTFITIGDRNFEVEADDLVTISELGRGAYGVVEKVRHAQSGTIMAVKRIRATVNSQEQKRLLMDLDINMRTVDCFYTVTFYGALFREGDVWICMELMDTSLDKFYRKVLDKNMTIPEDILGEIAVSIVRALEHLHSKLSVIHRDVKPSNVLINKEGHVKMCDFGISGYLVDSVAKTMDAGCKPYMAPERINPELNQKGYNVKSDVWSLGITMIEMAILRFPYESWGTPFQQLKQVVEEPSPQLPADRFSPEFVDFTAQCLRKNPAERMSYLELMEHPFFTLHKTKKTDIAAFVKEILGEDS
Nature of the series: Inhibition of human wild type full length MEK3 (M1 to S318) expressed in mammalian expression system at 1 uM measured by Kinomescan assay.

Series [6] addresses Dual specificity mitogen-activated protein kinase kinase 1 (Homo sapiens) (UniProt Q02750). Nature of the series: Inhibition of human MEK1 in human MIA PaCa-2 cells assessed as decrease of p42/44 MAPK phosphorylation in presence of U0126 at 10 uM measured after 5 hrs by Westren blot assay. Format: cell-based. The method, boiled down: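 CD18 or MiaPaCa2 cells pretreated with U0126 (1 or 5 μM) for 1 h, then MEK4 inhibitor (10 μM) added for 5 h. Phospho- and total p42/44 MAPK detected by Western blot with HSP90 as loading control. Blots representative of at least three biological replicates.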

The test system of series [7] is HPAF-II. The experiment in a line: Antiproliferative activity against human HPAF-II cells assessed as inhibition of cell proliferation measured after 72 hrs. The format is functional, cell-based. The method, boiled down:
as §2

Series [8] has as its system MIA PaCa-2. Nature of the series: Antiproliferative activity against human MIA PaCa-2 cells assessed as inhibition of cell proliferation in presence of […] at 10 uM measured after 72 hrs. The format is functional, cell-based. The method, boiled down:
(§3)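 CD18 or MiaPaCa2 cells (~30,000) treated for 72 h with DMSO, U0126 (1 or 5 μM), MEK4 inhibitor (10 μM), or the combination. Cells trypsinized and counted, with counts normalized to DMSO; two-way ANOVA. Interaction expressed as CDI = AB/(A × B) from the normalized ratios, mean ± SEM of three biological replicates.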

Series [9] concerns the target T2, Dual specificity mitogen-activated protein kinase kinase 3 (Homo sapiens). The experiment in a line: Inhibition of human wild type full length MEK3 (M1 to S318) expressed in mammalian expression system at 10 uM measured by Kinomescan assay. The essentials: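 Kinome-wide binding scan on the scanEDGE DiscoverX platform, covering 97 kinases, each tested at a single compound concentration of 10 μM.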

For series [10], the target named is Cytochrome P450 3A4 (Homo sapiens, UniProt P08684). Nature of the series: Inhibition of CYP3A4 (unknown origin). The format is ADME.
Series [11] relates to HPAF-II. Nature of the series: Antiproliferative activity against human HPAF-II cells assessed as inhibition of cell proliferation in presence of […] at 10 uM measured after 72 hrs. Format: functional, cell-based. The method, boiled down: as §3
Series [12] concerns the target Cytochrome P450 1A2 (Homo sapiens, UniProt P05177). The experiment in a line: Inhibition of CYP1A2 (unknown origin). Format: ADME.
The nature of series [13]: Metabolic stability in human liver microsomes assessed as half life by microsome assay. Format: ADME. On the technique in general: Liver microsomes are vesicles of endoplasmic reticulum, rich in cytochrome P450 enzymes.
For series [14], the target named is Dual specificity mitogen-activated protein kinase kinase 1 (Homo sapiens) (UniProt Q02750). The experiment in a line: Inhibition of human MEK1 in human HEK293T cells assessed as reversal of anisomycin-induced decrease of p42/44 MAPK phosphorylation at 100 uM measured after 5 hrs by Western blot assay. The format is cell-based. The method, boiled down:
as §1
In general terms: In western blotting, separated proteins are transferred to a membrane and probed.

Series [15] deals with T3, Dual specificity mitogen-activated protein kinase kinase 5 (Homo sapiens) (UniProt Q13163).
T3 sequence (whole entry): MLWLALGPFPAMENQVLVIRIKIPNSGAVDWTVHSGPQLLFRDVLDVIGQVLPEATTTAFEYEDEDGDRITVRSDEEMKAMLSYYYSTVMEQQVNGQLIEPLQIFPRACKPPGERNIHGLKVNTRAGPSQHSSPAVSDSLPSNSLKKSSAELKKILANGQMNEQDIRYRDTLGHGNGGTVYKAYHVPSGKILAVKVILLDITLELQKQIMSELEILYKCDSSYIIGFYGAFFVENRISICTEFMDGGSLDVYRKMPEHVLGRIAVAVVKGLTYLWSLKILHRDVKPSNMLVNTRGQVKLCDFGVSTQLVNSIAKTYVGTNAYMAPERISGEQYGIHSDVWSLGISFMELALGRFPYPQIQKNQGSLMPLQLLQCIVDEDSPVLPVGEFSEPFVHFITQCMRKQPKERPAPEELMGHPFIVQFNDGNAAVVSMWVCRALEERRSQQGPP
Nature of the series: Inhibition of human wild type partial length MEK5 (L98 to P448 residues) expressed in mammalian expression system at 1 uM measured by Kinomescan assay.

Series [16] addresses T2, Dual specificity mitogen-activated protein kinase kinase 3 (Homo sapiens). The experiment in a line: Inhibition of human MEK3 in human HEK293T cells assessed as inhibition of anisomycin-induced p38 MAPK phosphorylation at 100 uM measured after 5 hrs by Western blot assay. The format is cell-based. The method, boiled down: as §1

Structures are written as SMILES. Activity calls are given as the source filed them.

For orientation: inhibition means the change of the read-out against control, counted positive when it falls. What is called half-life is the time needed for the level to fall by half in the phase considered.

Dual specificity mitogen-activated protein kinase kinase 2 (Homo sapiens), sequence (P36507 whole entry): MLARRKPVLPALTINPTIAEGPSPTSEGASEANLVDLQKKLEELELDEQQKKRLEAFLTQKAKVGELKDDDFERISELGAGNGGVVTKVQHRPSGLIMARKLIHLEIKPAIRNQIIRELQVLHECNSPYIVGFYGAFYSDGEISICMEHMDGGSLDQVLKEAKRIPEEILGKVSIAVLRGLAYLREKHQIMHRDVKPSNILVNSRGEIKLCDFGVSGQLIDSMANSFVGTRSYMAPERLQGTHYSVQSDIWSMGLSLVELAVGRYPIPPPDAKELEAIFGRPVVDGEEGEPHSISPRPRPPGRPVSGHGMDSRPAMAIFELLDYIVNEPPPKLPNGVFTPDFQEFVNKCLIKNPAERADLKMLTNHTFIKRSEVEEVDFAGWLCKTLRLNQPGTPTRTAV
Dual specificity mitogen-activated protein kinase kinase 1 (Homo sapiens), sequence (Q02750 whole entry): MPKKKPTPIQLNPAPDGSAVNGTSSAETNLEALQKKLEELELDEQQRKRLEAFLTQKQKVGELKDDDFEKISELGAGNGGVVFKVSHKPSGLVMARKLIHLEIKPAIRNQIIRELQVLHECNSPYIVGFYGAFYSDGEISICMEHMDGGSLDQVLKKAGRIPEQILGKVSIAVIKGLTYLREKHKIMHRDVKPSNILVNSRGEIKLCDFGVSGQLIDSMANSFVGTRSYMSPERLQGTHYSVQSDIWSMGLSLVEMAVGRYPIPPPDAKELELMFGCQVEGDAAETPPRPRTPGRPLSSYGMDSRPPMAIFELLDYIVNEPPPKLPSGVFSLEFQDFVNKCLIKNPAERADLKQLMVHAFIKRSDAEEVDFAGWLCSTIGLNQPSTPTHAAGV
Cytochrome P450 1A2, sequence (P05177 whole entry): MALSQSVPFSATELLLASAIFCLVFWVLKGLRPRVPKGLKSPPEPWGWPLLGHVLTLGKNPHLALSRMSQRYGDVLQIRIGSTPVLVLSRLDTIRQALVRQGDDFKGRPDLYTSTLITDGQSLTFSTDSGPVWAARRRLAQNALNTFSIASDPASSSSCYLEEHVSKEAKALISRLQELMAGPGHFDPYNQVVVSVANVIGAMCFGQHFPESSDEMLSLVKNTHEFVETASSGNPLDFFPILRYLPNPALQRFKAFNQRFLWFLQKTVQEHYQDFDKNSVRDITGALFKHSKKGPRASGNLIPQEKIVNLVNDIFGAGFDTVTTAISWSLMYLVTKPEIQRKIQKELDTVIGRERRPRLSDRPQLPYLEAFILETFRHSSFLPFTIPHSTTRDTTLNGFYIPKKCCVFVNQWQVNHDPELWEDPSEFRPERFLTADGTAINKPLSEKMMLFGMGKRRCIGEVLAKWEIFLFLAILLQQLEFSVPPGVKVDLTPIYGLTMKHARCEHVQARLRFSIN
Cytochrome P450 3A4, sequence (P08684 whole entry): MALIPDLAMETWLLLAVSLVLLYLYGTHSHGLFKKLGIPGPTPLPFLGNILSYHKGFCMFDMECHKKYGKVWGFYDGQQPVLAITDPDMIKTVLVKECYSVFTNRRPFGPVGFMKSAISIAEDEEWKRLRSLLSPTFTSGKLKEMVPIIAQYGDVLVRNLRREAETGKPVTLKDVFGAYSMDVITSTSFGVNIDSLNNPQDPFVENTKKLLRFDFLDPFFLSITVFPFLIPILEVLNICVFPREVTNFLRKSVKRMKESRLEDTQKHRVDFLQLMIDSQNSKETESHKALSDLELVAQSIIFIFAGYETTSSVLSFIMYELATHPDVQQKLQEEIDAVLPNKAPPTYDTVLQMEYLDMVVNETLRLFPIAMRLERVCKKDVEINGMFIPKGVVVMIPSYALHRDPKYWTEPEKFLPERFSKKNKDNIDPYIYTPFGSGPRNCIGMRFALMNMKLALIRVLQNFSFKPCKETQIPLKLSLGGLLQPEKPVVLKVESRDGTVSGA

On to `NC(=O)c1ccc(NS(=O)(=O)c2cccc(-c3n[nH]c4cc(F)ccc34)c2)cc1`, for which the inhibition in series [1] turned out to be 74%; in [5], 86%; in series [9], 99%; in series [15], 87%. For the same compound, the inhibition entry in series [2], in series [3], in series [6] and in series [14] was “Active” throughout. The outcome in [4], in [7], in series [8] and in [11] was Active. Moreover, the “inhibition (INH)” value is given as “Not Active” in series [10] and “Active” in series [12]. For the same compound, the half-life in series [13] was over 3.08 h. In addition, in series [16], the inhibition entry is “inactive”.
With `NS(=O)(=O)c1ccc(-c2n[nH]c3cc(F)ccc23)cc1`, the inhibition in series [1] is 58%; in [5] it was 40%; in series [9], 91%; in [15] it was 22%. The inhibition result in series [2], in series [3], in series [6] and in series [14] was “Active” throughout. For the same compound, the outcome in series [4], in series [7], in series [8] and in series [11] was Active. In addition, the “inhibition (INH)” value is recorded as “Not Active” in series [10] and “Active” in series [12]. Also, in [13], the half-life worked out at 1.9 h. Besides, in series [16], the inhibition result was “inactive”.
